Measured values as given in paper PMC4168221 (Clinical Drug Investigation, 2014).
Entries after “also recorded” stand apart in the source; their conditions may differ.

What was measured:
[1] = Urinary pharmacokinetics of unchanged canagliflozin; type: in vivo, human (Japanese patients with type 2 diabetes mellitus); details: for Ae0–72h% (cumulative urinary excretion rate from time zero to 72 h) / CLR: mean (SD)
Method in brief: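 Per period, urine was collected at 11–0 h pre-dose, then 0–4.5, 4.5–10.5, 10.5–13, 13–24, 24–48 and 48–72 h after a single oral 100 or 200 mg dose. Volumes were recorded, and mixed aliquots were stored at −20 °C. Parent drug was measured by solid-phase extraction then HPLC–MS/MS (validated 1–2,000 ng/mL).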

[2] = Safety: adverse events after single doses; type: in vivo, human (Japanese patients with type 2 diabetes mellitus)
Method in brief: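 Adverse events were recorded with intensity and relation to drug, then coded by system organ class and preferred term (MedDRA/J 15.0). Adverse drug reactions were events the investigator judged reasonably related. Also checked: laboratory tests, renal function, vital signs, body weight and 12-lead ECG. Patients were hospitalised and received single 100 and 200 mg oral doses in crossover.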

[3] = canagliflozin 100 mg, moderate renal impairment (n = 12)
[4] = canagliflozin 100 mg, normal renal function or mild renal impairment (n = 12)
[5] = canagliflozin 200 mg, moderate renal impairment (n = 12)
[6] = canagliflozin 200 mg, normal renal function or mild renal impairment (n = 12)
[7] = Moderate renal impairment, canagliflozin 100 mg (n = 12)
[8] = Moderate renal impairment, canagliflozin 200 mg (n = 12)
[9] = Normal renal function or mild renal impairment, canagliflozin 100 mg (n = 12)
[10] = Normal renal function or mild renal impairment, canagliflozin 200 mg (n = 12)
[11] = single doses of 100 and 200 mg, all patients

Cc1ccc([C@@H]2O[C@H](CO)[C@@H](O)[C@H](O)[C@H]2O)cc1Cc1ccc(-c2ccc(F)cc2)s1 [Canagliflozin, canagliflozin]
amount of canagliflozin excreted into urine from 0 to 72 h (urinary excretion ratio of unchanged drug) ([1]; % of the dose, both doses): < 1% | Ae0–72h% (cumulative urinary excretion rate from time zero to 72 h) [1, 3]: 0.538 (0.229) % | CLR [1, 3]: 0.064 (0.021) L/h | Ae0–72h% (cumulative urinary excretion rate from time zero to 72 h) [1, 4]: 0.541 (0.168) % | CLR [1, 4]: 0.085 (0.037) L/h | Ae0–72h% (cumulative urinary excretion rate from time zero to 72 h) [1, 5]: 0.480 (0.143) % | CLR [1, 5]: 0.058 (0.022) L/h | Ae0–72h% (cumulative urinary excretion rate from time zero to 72 h) [1, 6]: 0.559 (0.182) % | CLR [1, 6]: 0.080 (0.029) L/h | Adverse events Total: Incidence [2, 7]: 25.0% | Adverse events Total: No. of events [2, 7]: 3 | Adverse events Total: No. of subjects [2, 7]: 3 | Back pain: Incidence [2, 7]: 0.0% | Back pain: No. of events [2, 7]: 0 | Back pain: No. of subjects [2, 7]: 0 | Blood CPK increased: Incidence [2, 7]: 0.0% | Blood CPK increased: No. of events [2, 7]: 0 | Blood CPK increased: No. of subjects [2, 7]: 0 | Blood creatinine increased: Incidence [2, 7]: 0.0% | Blood creatinine increased: No. of events [2, 7]: 0 | Blood creatinine increased: No. of subjects [2, 7]: 0 | Blood glucose increased: Incidence [2, 7]: 0.0% | Blood glucose increased: No. of events [2, 7]: 0 | Blood glucose increased: No. of subjects [2, 7]: 0 | Constipation: Incidence [2, 7]: 0.0% | Constipation: No. of events [2, 7]: 0 | Constipation: No. of subjects [2, 7]: 0 | Diarrhea: Incidence [2, 7]: 0.0% | Diarrhea: No. of events [2, 7]: 0 | Diarrhea: No. of subjects [2, 7]: 0 | Nasopharyngitis: Incidence [2, 7]: 8.3% | Nasopharyngitis: No. of events [2, 7]: 1 | Nasopharyngitis: No. of subjects [2, 7]: 1 | Pollakiuria: Incidence [2, 7]: 8.3% | Pollakiuria: No. of events [2, 7]: 1 | Pollakiuria: No. of subjects [2, 7]: 1 | Protein urine present: Incidence [2, 7]: 8.3% | Protein urine present: No. of events [2, 7]: 1 | Protein urine present: No. of subjects [2, 7]: 1 | Adverse events Total: Incidence [2, 8]: 8.3% | Adverse events Total: No. of events [2, 8]: 1 | Adverse events Total: No. of subjects [2, 8]: 1 | Back pain: Incidence [2, 8]: 0.0% | Back pain: No. of events [2, 8]: 0 | Back pain: No. of subjects [2, 8]: 0 | Blood CPK increased: Incidence [2, 8]: 0.0% | Blood CPK increased: No. of events [2, 8]: 0 | Blood CPK increased: No. of subjects [2, 8]: 0 | Blood creatinine increased: Incidence [2, 8]: 0.0% | Blood creatinine increased: No. of events [2, 8]: 0 | Blood creatinine increased: No. of subjects [2, 8]: 0 | Blood glucose increased: Incidence [2, 8]: 0.0% | Blood glucose increased: No. of events [2, 8]: 0 | Blood glucose increased: No. of subjects [2, 8]: 0 | Constipation: Incidence [2, 8]: 0.0% | Constipation: No. of events [2, 8]: 0 | Constipation: No. of subjects [2, 8]: 0 | Diarrhea: Incidence [2, 8]: 0.0% | Diarrhea: No. of events [2, 8]: 0 | Diarrhea: No. of subjects [2, 8]: 0 | Nasopharyngitis: Incidence [2, 8]: 8.3% | Nasopharyngitis: No. of events [2, 8]: 1 | Nasopharyngitis: No. of subjects [2, 8]: 1 | Pollakiuria: Incidence [2, 8]: 0.0% | Pollakiuria: No. of events [2, 8]: 0 | Pollakiuria: No. of subjects [2, 8]: 0 | Protein urine present: Incidence [2, 8]: 0.0% | Protein urine present: No. of events [2, 8]: 0 | Protein urine present: No. of subjects [2, 8]: 0 | Adverse events Total: Incidence [2, 9]: 16.7% | Adverse events Total: No. of events [2, 9]: 3 | Adverse events Total: No. of subjects [2, 9]: 2 | Back pain: Incidence [2, 9]: 8.3% | Back pain: No. of events [2, 9]: 1 | Back pain: No. of subjects [2, 9]: 1 | Blood CPK increased: Incidence [2, 9]: 0.0% | Blood CPK increased: No. of events [2, 9]: 0 | Blood CPK increased: No. of subjects [2, 9]: 0 | Blood creatinine increased: Incidence [2, 9]: 0.0% | Blood creatinine increased: No. of events [2, 9]: 0 | Blood creatinine increased: No. of subjects [2, 9]: 0 | Blood glucose increased: Incidence [2, 9]: 0.0% | Blood glucose increased: No. of events [2, 9]: 0 | Blood glucose increased: No. of subjects [2, 9]: 0 | Constipation: Incidence [2, 9]: 8.3% | Constipation: No. of events [2, 9]: 1 | Constipation: No. of subjects [2, 9]: 1 | Diarrhea: Incidence [2, 9]: 8.3% | Diarrhea: No. of events [2, 9]: 1 | Diarrhea: No. of subjects [2, 9]: 1 | Nasopharyngitis: Incidence [2, 9]: 0.0% | Nasopharyngitis: No. of events [2, 9]: 0 | Nasopharyngitis: No. of subjects [2, 9]: 0 | Pollakiuria: Incidence [2, 9]: 0.0% | Pollakiuria: No. of events [2, 9]: 0 | Pollakiuria: No. of subjects [2, 9]: 0 | Protein urine present: Incidence [2, 9]: 0.0% | Protein urine present: No. of events [2, 9]: 0 | Protein urine present: No. of subjects [2, 9]: 0 | Adverse events Total: Incidence [2, 10]: 25.0% | Adverse events Total: No. of events [2, 10]: 4 | Adverse events Total: No. of subjects [2, 10]: 3 | Back pain: Incidence [2, 10]: 0.0% | Back pain: No. of events [2, 10]: 0 | Back pain: No. of subjects [2, 10]: 0 | Blood CPK increased: Incidence [2, 10]: 8.3% | Blood CPK increased: No. of events [2, 10]: 1 | Blood CPK increased: No. of subjects [2, 10]: 1 | Blood creatinine increased: Incidence [2, 10]: 8.3% | Blood creatinine increased: No. of events [2, 10]: 1 | Blood creatinine increased: No. of subjects [2, 10]: 1 | Blood glucose increased: Incidence [2, 10]: 8.3% | Blood glucose increased: No. of events [2, 10]: 1 | Blood glucose increased: No. of subjects [2, 10]: 1 | Constipation: Incidence [2, 10]: 0.0% | Constipation: No. of events [2, 10]: 0 | Constipation: No. of subjects [2, 10]: 0 | Diarrhea: Incidence [2, 10]: 0.0% | Diarrhea: No. of events [2, 10]: 0 | Diarrhea: No. of subjects [2, 10]: 0 | Nasopharyngitis: Incidence [2, 10]: 8.3% | Nasopharyngitis: No. of events [2, 10]: 1 | Nasopharyngitis: No. of subjects [2, 10]: 1 | Pollakiuria: Incidence [2, 10]: 0.0% | Pollakiuria: No. of events [2, 10]: 0 | Pollakiuria: No. of subjects [2, 10]: 0 | Protein urine present: Incidence [2, 10]: 0.0% | Protein urine present: No. of events [2, 10]: 0 | Protein urine present: No. of subjects [2, 10]: 0 | adverse events considered related to the study drug [2, 11]: Only one case of pollakiuria and one of diarrhea were considered to be related to the study drug | hypoglycemia [2, 11]: no patient developed hypoglycemia; also recorded: None of the patients developed hypoglycemia; also recorded: no cases of hypoglycemia
